# This is a sample that favours compounds with a hit; in the whole collection about 3.5% have one here.
# STAT1 act: increases IFN-gamma driven STAT1 reporter signal; NIH 3T3 STAT1-luciferase reporter, luminescence; 100% = IFN-gamma alone, no compound; activation (% of control), % at 5.5 µM; hit rate 2.6% among 200,000; AID 932;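 active means activation above the screen-wide mean activation plus 3 SD, cut at about 130% in these data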;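 further: raw ratio to IFN-gamma control signal so 100% means no change and 0% no light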
# APP 5'UTR act: APP 5'UTR luciferase reporter activation; activation, % at 2 µM; hit rate 1% among 190,000; SH-SY5Y APP 5'UTR luciferase reporter, luminescence; zero percent = DMSO vehicle wells; AID 1276;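 active means activation above a set limit, based on mean plus 3 SD of controls, cut at about 140% in these data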
# NF-kB neuron act: raises NF-kB expression in human neuronal cells; NF-kB reporter expression; hits give high values; fold change at 12.5 µM; hit rate 1.6% among 190,000; AID 1239; in the data active means fold change above about 3.3
# FLuc stim CS: affects firefly luciferase, flagging false hits in luciferase stimulation screens | AID 1027 | P08659 | 200,000 tested, under 10 active | activation factor at 10 µM | ATPlite luciferase biochemical, luminescence, 10 min; 0 = ATP-free wells, 1 = DMSO control;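 active means luciferase activation factor, scaled between plate controls, of at least 2 with compound at 10 µM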
# Target sequence (P08659 whole entry, looked up): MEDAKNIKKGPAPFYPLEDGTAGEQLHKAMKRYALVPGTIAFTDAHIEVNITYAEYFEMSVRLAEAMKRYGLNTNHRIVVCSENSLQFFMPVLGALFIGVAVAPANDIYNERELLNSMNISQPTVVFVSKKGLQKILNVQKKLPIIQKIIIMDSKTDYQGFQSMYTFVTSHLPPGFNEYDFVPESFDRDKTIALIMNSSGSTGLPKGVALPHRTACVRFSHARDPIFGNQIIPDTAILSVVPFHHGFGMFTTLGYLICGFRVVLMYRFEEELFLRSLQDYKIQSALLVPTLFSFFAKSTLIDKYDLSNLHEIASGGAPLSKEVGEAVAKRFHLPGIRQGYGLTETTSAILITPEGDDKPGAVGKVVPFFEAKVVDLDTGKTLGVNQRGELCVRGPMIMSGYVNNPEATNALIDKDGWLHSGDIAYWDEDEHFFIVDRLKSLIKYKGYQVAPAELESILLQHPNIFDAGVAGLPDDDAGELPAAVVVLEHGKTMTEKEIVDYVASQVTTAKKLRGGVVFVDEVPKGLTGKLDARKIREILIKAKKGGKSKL
#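 Material: Luciferase/luciferin reagent mix; Doses: test compounds dosed from 2 mM stocks in 100% DMSO; Schedule: 10 min incubation after luciferase reagent addition, room temperature; Measured by: luminescence from luciferase reaction; Read-out: luminescence gain marking luciferase activators.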
# Pf gametocyte: inhibitors of late stage P. falciparum gametocyte viability; hit rate 0.065% among 150,000; AID 743093; inhibition, % at 10.9 µM; P. falciparum stage V gametocytes, ATP luminescence, 24 h;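 active means inhibition above the mean plus 3 SD of compounds within the control limits, set per campaign, cut at about 38% in these data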;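 further: 0% = DMSO wells and 100% = medium only without gametocytes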
# FLuc inhib CS: counter-screen for luciferase assay inhibitors: firefly luciferase inhibition; P08659; ATPLite firefly luciferase biochemical luminescence, 10 min; inhibition, % at 10 µM; hit rate 1.5% among 200,000; AID 1006;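 active means inhibition above about 50% when tested at 10 µM, limit read from the data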
# * hit, by the source's call; . = not tested or not shown.
SMILES,STAT1 act,APP 5'UTR act,NF-kB neuron act,FLuc stim CS,Pf gametocyte,FLuc inhib CS
CCCC(=O)Nc1ccc(NC(=S)NC(=O)c2cccs2)cc1,107.0,3.9,1.15,1,-10.4,-3.2
Nc1ccc(-c2nc3ccc(C(=O)O)cc3s2)cc1,19.9,-67.3,9.23*,0.2,.,75.9*
COc1ccc(NC(=O)c2ccc(C)cc2)cc1,.,.,.,.,5.8,.
O=C(Nc1ccc(Cl)cn1)c1cccc(F)c1,146.1*,54.5,3.56*,0.9,-1.6,9.3
N#Cc1nc(-c2ccco2)oc1NCc1ccccc1Cl,.,.,.,.,2.8,.
Cc1cc(=O)n2[nH]c(-c3ccc(Cl)cc3)cc2n1,143.2*,24.0,2.71,0.7,.,32.2
O=C(Nc1nc2cc3c(cc2s1)OCCO3)c1cccc(N2C(=O)CCC2=O)c1,110.5,5.6,1.28,0.2,.,80.6*
COC(=O)C1CCN(S(=O)(=O)Cc2ccccc2Cl)CC1,.,.,.,.,2.6,.
Cn1c(=O)c2c(=O)cc(NNC(=O)CC#N)[nH]c2n(C)c1=O,103.7,9.3,1.33,1.1,2.5,-8.0
COc1cccc(C=Nc2ccc(N3CCOCC3)cc2)c1O,.,.,.,.,14.9,.
COc1cc(/C=C2\CCc3ccccc3C2=O)cc(OC)c1OC,94.8,6.9,3.07,1,.,2.7
COc1ccc(-c2cc(=Nc3ccc(C)cc3)c3ccccc3o2)cc1,98.5,-4.6,1.2,1,.,-2.4
Cc1cccc(N2C(=O)CC(SC(=Nc3ccccc3)Nc3ccccc3)C2=O)c1 (centres undefined),94.8,-5.0,0.69,1,.,-2.2
O=C(NC1CCCC1)c1cc2c(ccc3ccccc32)o1,137.2*,9.6,3.37*,0.9,8.4,9.5
CC(=O)Nc1nc2cc(C(N)=O)ccc2s1,.,.,.,.,-10.0,.
O=C(O/N=C1\CCCc2ccccc21)c1cccc(Cl)c1,104.4,-8.7,1.23,0.5,6.7,49.5
O=C(Nc1ccc2c(c1)OCO2)C1CCCN(c2nc3ccccc3s2)C1 (centres undefined),128.6*,9.4,1.22,1,.,2.4
CCC(=O)OCn1nnc2ccccc2c1=O,96.8,9.1,1.29,1,-22.2,0.2
Cc1cccc(Cc2nnc(CCC(=O)N3CCCCC3c3nccs3)o2)c1 (centres undefined),106.6,-7.1,1.11,1,9.4,-2.8
O=c1c2ccccc2nnn1COc1cccc2ccccc12,129.7*,49.3,2.13,1,23.8,0.5
O=C(Nc1ccc(F)cc1)c1c(Cl)nc2ccccn12,128.4,30.4,1.39,1,-1.5,-3.9
COc1cc(C(=O)N(CCN(C)C)CC2CCCN(Cc3ccccc3F)C2)ccc1C (centres undefined),.,.,.,.,12.4,.
N/C(=N\OC(=O)c1ccc(Cl)cc1)c1ccccn1,96.7,185.4*,3.55*,0,.,97.0*
COc1ccc(-c2noc(-c3ccccc3C(=O)Nc3cccc(OC)c3)n2)cc1,98.0,-0.6,0.52,1,-2.1,-2.4
Cc1nnc(NC(=O)c2ccc3ccccc3n2)s1,138.2*,40.2,2.11,0.6,-19.5,36.3
SMILES,STAT1 act,APP 5'UTR act,NF-kB neuron act,FLuc stim CS,Pf gametocyte,FLuc inhib CS
CC(=Nc1cccc(O)c1)c1sc2ccccc2c1O,112.1,161.2*,10.2*,0.5,1.1,53.4*
O=C1CCCC/C1=C\Nc1ccc(S(=O)(=O)Nc2cnc3ccccc3n2)cc1,.,.,.,.,6.8,.
Cn1c(=O)c2ncn(CC(=O)N=Nc3c(O)[nH]c4ccccc34)c2n(C)c1=O,101.5,-19.0,1.21,1,.,-4.9
Cc1cc(Br)ccc1SCC(=O)OCC(=O)NC1CCCC1,98.5,-10.1,1.29,1.1,8.7,-6.8
CCOc1ccc(C(=O)Nc2cccc(C(=O)O)c2)cc1Cl,33.6,75.7,6.25*,0.2,-5.5,79.1*
CSc1ccc(C2c3[nH]c4ccccc4c3CCN2C(=O)c2cc(C)n(C)n2)cc1 (centres undefined),132.3*,71.5,2.6,1,.,-2.9
Cc1c(=O)n(OCc2cccc(F)c2)c2ccccc2[n+]1[O-],97.4,-1.9,3.03,1,2.8,-4.8
CC1=NNC(=O)C1Oc1ccccc1 (centres undefined),.,.,.,.,11.5,.
COc1cccc2c(Cl)c(CCCl)c(C)nc12,112.8,1.1,1.4,0.9,-19.4,5.3
CC(=O)Nc1ccc(-c2sc(Nc3cccc4ccccc34)n[n+]2-c2ccccc2)cc1,.,.,.,.,-22.6,.
Cc1cc(C)c(C#N)c(Sc2ccccc2N)n1,139.4*,28.9,1.15,1,1.2,-3.8
Cc1cnc(C(=O)Nc2ccc(N3CCOCC3)cc2)cn1,122.5,8.1,1.21,0.9,12.6,8.8
Cc1ccc(NC(=O)N2CCc3ccccc32)cc1C,92.7,159.9*,9.21*,0.1,27.8,85.8*
CCOC(=O)/C(C#N)=C/Nc1ccccc1OC,145.1*,31.9,2.48,0.6,.,44.3
Cc1ccc(-c2cc(C(F)F)nc(N3CCC(C)CC3)n2)cc1,101.2,1.1,1.26,1,-11.1,-4.6
CCOC(=O)c1c(-c2ccccc2)nc2cc(C)ccn12,133.3*,57.1,1.96,0.9,-45.0,9.4
O=C1/C(=C/c2cccnc2)SC(=S)N1Nc1ccccc1,.,.,.,.,2.1,.
O=C(/C=C/c1ccc(Br)o1)NCc1ccccc1,99.3,-10.6,1.16,1,0.5,-1.1
COc1ccc(Nc2nc(C)c3ccccc3n2)cc1,134.1*,97.8,2.96,0.8,6.8,22.7
Oc1ccc(-c2csc(Nc3ncccn3)n2)cc1O,132.9*,-30.6,12.2*,0.5,-8.4,52.9*
COc1ccc(C(=O)Nn2cnc3ccccc3c2=O)c(OC)c1,141.1*,26.2,1.85,0.9,0.1,8.4
COc1ccc2[nH]c(-c3cccc(F)c3)cc(=O)c2c1,127.5,-92.9,5.46*,0.7,14.0,25.4
O=C(COC(=O)c1ccc[nH]c1=O)c1ccc(Cl)s1,104.0,7.7,1.02,0.8,.,20.2
c1ccc2[nH]c(SCC3CCCCO3)nc2c1 (centres undefined),131.3*,152.0*,3.74*,0.6,-32.4,41.1
O=C(CSc1nnc2c(n1)[nH]c1ccccc12)NCc1ccco1,100.6,1.9,0.95,1,-39.0,-0.1
O=C(c1ccc(N2CCCCS2(=O)=O)cc1)N1CCN(c2ccc(N3CCOCC3)nn2)CC1,101.9,4.5,1.05,1,.,-0.7
Cc1nn(-c2ccccc2)c(Cl)c1/C=N/NC(=O)OC(C)(C)C,139.3*,65.1,0.83,0.9,-24.3,9.6
CC(C)(C)C(=O)Nc1nnc(Cc2ccccc2)s1,98.0,-25.9,1.27,1,.,-3.6
O=C(/C(=C/c1ccc(Cl)cc1)c1nc2ccccc2[nH]1)c1cccs1,86.3,38.8,0.57,1,.,2.7
CCN1CCN(c2ccc(NC(=O)c3ccccc3F)cc2Cl)CC1,131.7*,75.1,2.4,0.9,-29.1,6.5

# Screens from PubChem BioAssay.
